Laboratory results reported in PubChem BioAssay AID602317 (Southern Research Specialized Biocontainment Screening …, 2012).
Results filed as inconclusive are left out. The source made the active and inactive calls.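 The calls were made as follows: active = viability under 80% at one or more tested concentrations, read as toxic; inconclusive = replicate runs disagree on whether the viability cutoff is met; inactive = viability stays at 80% or higher at every dose.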

test system: not listed separately; test: Vero E6 cell cytotoxicity, dose response, cytotoxicity control for PfM17LAP inhibitor project, set 3 (AID 602317); settings: Vero E6 viability, CellTiter-Glo luminescence, 72 h; at 50 µM (top of the series)
How it was run: (§1)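 assay system = Vero E6 cell line | schedule = 72 h compound treatment, 37 °C | measured by = CellTiter-Glo luminescence | evaluation = % viability and CC50, 4-parameter fit | benchmarks = DMSO vehicle wells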

Structure (SMILES) | viability
CCCCOc1cccc(CC(=O)OC)c1 | 99.7% (inactive)
CCOc1ccc(CC(=O)NO)cc1 | 96.8% (inactive)
COc1ccc(CCN(C)c2ccnc3ccccc23)cc1OC | 84.9% (inactive)
CCC(C)Oc1ccc(CC(=O)OC)cc1 (stereo unspecified) | 93% (inactive)
CC(C)(C(=O)NO)c1ccccc1 | 104% (inactive)
COc1ccc(CC(=O)NO)cc1 | 102% (inactive)
COC(=O)Cc1ccc(OCCN(C)C)cc1 | 98.9% (inactive)
Cc1ccc(CC(=O)NO)cc1 | 104% (inactive)
COc1ccc(CCCN2CCN(C)CC2)cc1OC | 99.5% (inactive)
COC(=O)Cc1ccc(OCC(C)C)cc1 | 109% (inactive)
O=C(NO)c1cccc2ccccc12 | 84.7% (inactive)
CCCCOc1ccc(C(C)(C)C(=O)NO)cc1 | 81.2% (inactive)
O=C(NCc1ccc2c(c1)OCO2)C1CCN(S(=O)(=O)c2ccc(Br)s2)CC1 | 95.4% (inactive)
CC[C@H](C)[C@H](NS(=O)(=O)c1ccc(Br)s1)C(=O)NCc1ccc2c(c1)OCO2 | 107% (inactive)
CCCCOc1ccc(CNc2c(N(O)Cc3ccccc3)c(=O)c2=O)cc1 | 95.5% (inactive)
CN(C)CCOc1ccc(CC(=O)O)cc1 | 98.8% (inactive)
Oc1ccc(-c2csc(Nc3ncccn3)n2)cc1O | 87.7% (inactive)
CCCOc1ccc(CC(=O)OC)cc1 | 100% (inactive)
CCCOc1ccc(CC(=O)O)cc1 | 81.1% (inactive)
CCCCOc1ccc(CC(=O)O)cc1 | 95.5% (inactive)
CN1CCN(CCc2ccc(O)c(O)c2)CC1 | 102% (inactive)
Oc1ccc(CCNc2ccnc3ccccc23)cc1O | 95.5% (inactive)
CCCCOc1ccc(C(C)C(=O)O)cc1 (stereo unspecified) | 90.8% (inactive)
CCCCOc1ccc(CNc2c(N(C)O)c(=O)c2=O)cc1 | 91% (inactive)
CN1CCN(CCCc2ccc(O)c(O)c2)CC1 | 96% (inactive)
CN1CCN(c2nc(-c3ccc(O)c(O)c3)cs2)CC1 | 97.9% (inactive)
CCCOc1ccc(CC(=O)NO)cc1 | 91.5% (inactive)
CCCCOc1ccc(C(C)C(=O)OC)cc1 (stereo unspecified) | 97.4% (inactive)
CCCCOc1ccc(C(C)(C)C(=O)O)cc1 | 98.2% (inactive)

test system: Vero E6 viability, CellTiter-Glo luminescence, 72 h; test: as above; settings: not given
How it was run: as §1

Structure (SMILES) | CC50
O=C(Cc1ccc(Oc2ccccc2)cc1)NO | 45 µM
CCc1ccc(NC(=O)Cc2nc(-c3ccc(O)c(O)c3)cs2)cc1 | 42.2 µM
O=C(NCc1ccc(Cl)cc1)C1CCN(S(=O)(=O)c2ccc(Br)s2)CC1 | 21.8 µM
COc1ccc(CCNC(c2ccccc2)c2ccccc2)cc1OC | 45.8 µM
O=C(Cc1ccc(OCc2ccccc2)cc1)NO | 48.5 µM
Oc1ccc(CCNC(c2ccccc2)c2ccccc2)cc1O | 38.7 µM
CCCCOc1ccc(CC(=O)N(C)O)cc1 | 44.6 µM
CCCCCCCCCC(=O)NO | 31 µM
CCCCOc1ccc(CCC(=O)NO)cc1 | 34.1 µM
CC[C@H](C)[C@H](NC(=O)c1ccc(C(C)(C)C)cc1)C(=O)NCc1ccc2c(c1)OCO2 | 38.2 µM
Oc1ccc(CCNc2c3ccccc3nc3ccccc23)cc1O | 45.4 µM
CC[C@H](C)[C@H](NS(=O)(=O)c1ccc(Br)s1)C(=O)NCc1ccc(Cl)cc1 | 46.4 µM
CN(O)C(=O)Cc1ccc(OCc2ccccc2)cc1 | 32.5 µM
COc1ccc(CCNc2c3ccccc3nc3ccccc23)cc1OC | 17.9 µM
COc1ccc(CCN(C)c2c3ccccc3nc3ccccc23)cc1OC | 40.8 µM
CCCCOc1ccc(C(C)C(=O)NO)cc1 (stereo unspecified) | 40.8 µM
CCCCOc1ccc(CN(O)C(=O)c2ccccc2)cc1 | 20.9 µM
